# Data taken from ChEMBL document CHEMBL2169794, “Induction of apoptosis by 3-amino-6-(3-aminopropyl)-5,6-dihydro-5,11-dioxo-11H-indeno[1,2-c]isoquinoline via modulation of MAPKs (p38 and c-Jun N-terminal kinase) and c-Myc in HL-60 human leukemia cells” (J Nat Prod, 2012).
# The source made the active and inactive calls. The rule behind the calls is not given here.
# Legend:
# HL-60 [1] = assay: Effect on total p38MAPK protein expression in human HL60 cells at 1 uM incubated for 1 to 24 hrs by Western blot method; type: functional, cell-based
# Outline: (§1)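 HL-60 cells exposed to 1 µM test agent for the indicated times, then lysed. 15 µg protein run on 12% SDS-PAGE, blotted to PVDF, probed overnight at 4 °C with antibodies to phospho- or total ERK1/2, p38 (Thr180/Tyr182), SAPK/JNK (Thr183/Tyr185) or c-Myc. HRP secondary, chemiluminescent read-out.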
# HL-60 [2] = assay: Cell cycle arrest in human HL60 cells assessed as accumulation at subG0/G1 phase at 0.125 uM by NIM-DAPI staining based flow cytometry (reference value: 2.8 +/- 0.8%); type: functional
# HL-60 [3] = assay: Antiproliferative activity against human HL60 cells after 48 hrs by MTT assay; type: functional, cell-based; conditions: HL-60, 48 h
# Outline: (§2)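 HL-60 cells seeded at 2×10^4 per well, treated after 24 h with serial dilutions (0.0625-1 µM) for 24, 48, 72 or 96 h; DMSO 0.1% vehicle control. MTT added (final 500 µg/mL) for 4 h, formazan dissolved in DMSO, OD at 540 nm. Inhibition calculated relative to vehicle control after subtracting time-zero reading; IC50 by curve fitting; n = 6 per group.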
# HL-60 [4] = assay: Induction of cleaved caspase 7 expression in human HL60 cells at 0.25 to 2 uM incubated for 24 hrs by Western blotting method; type: functional, cell-based
# Outline: (§3)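 HL-60 cells exposed for 24 h to the stated concentrations and lysed; protein measured by Bradford. Lysate (15 µg) run on 12% SDS-PAGE and transferred to PVDF. Blocked in 5% milk/TBST for 1 h, primary antibody overnight at 4 °C, HRP secondary for 2 h at room temperature, chemiluminescent detection.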
# HL-60 [5] = assay: Cell cycle arrest in human HL60 cells assessed as accumulation at G2/M phase at 0.25 uM by NIM-DAPI staining based flow cytometry (reference value: 13.2 +/- 2.8%); type: functional
# HL-60 [6] = assay: Induction of apoptosis assessed as increase in caspase 3/7 enzyme activity in human HL60 cells at 1 uM incubated for 24 to 72 hrs by luminometry relative to untreated control; type: functional
# Outline: (§4)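 HL-60 cells treated with serial dilutions in 96-well plates for 24, 48 and 72 h. Luminogenic caspase-3/7, caspase-8 or caspase-9 substrate reagent added for 3 h at room temperature, then luminescence read. Results are expressed as fold over DMSO vehicle control.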
# HL-60 [7] = assay: Induction of apoptosis in human HL60 cells assessed as necrotic cells level at 2 uM incubated for 24 hrs by annexinV/7-AAD double staining based flow cytometry (reference value: 3.45%); type: functional
# HL-60 [8] = assay: Induction of apoptosis in human HL60 cells assessed as viable cells level at 1 uM incubated for 24 hrs by annexinV/7-AAD double staining based flow cytometry (reference value: 92.44%); type: functional
# HL-60 [9] = assay: Antiproliferative activity against human HL60 cells after 72 hrs by MTT assay; type: functional, cell-based; conditions: HL-60, 72 h; outline: as §2
# HL-60 [10] = assay: Induction of apoptosis assessed as increase in caspase 9 enzyme activity in human HL60 cells at 1 uM incubated for 24 to 72 hrs by luminometry relative to untreated control; type: functional; outline: as §4
# HL-60 [11] = assay: Cell cycle arrest in human HL60 cells assessed as accumulation at G2/M phase at 0.5 uM by NIM-DAPI staining based flow cytometry (reference value: 13.2 +/- 2.8%); type: functional
# HL-60 [12] = assay: Cell cycle arrest in human HL60 cells assessed as accumulation at G2/M phase at 0.125 uM by NIM-DAPI staining based flow cytometry (reference value: 13.2 +/- 2.8%); type: functional
# HL-60 [13] = assay: Induction of apoptosis in human HL60 cells assessed as late apoptotic cells level at 2 uM incubated for 24 hrs by annexinV/7-AAD double staining based flow cytometry (reference value: 0.43%); type: functional
# HL-60 [14] = assay: Induction of cleaved caspase 3 expression in human HL60 cells at 0.25 to 2 uM incubated for 24 hrs by Western blotting method; type: functional, cell-based; outline: as §3
# HL-60 [15] = assay: Cell cycle arrest in human HL60 cells assessed as accumulation at subG0/G1 phase at 0.25 uM by NIM-DAPI staining based flow cytometry (reference value: 2.8 +/- 0.8%); type: functional
# HL-60 [16] = assay: Antiproliferative activity against human HL60 cells after 24 hrs by MTT assay; type: functional, cell-based; conditions: HL-60, 24 h; outline: as §2
# HL-60 [17] = assay: Antiproliferative activity against human HL60 cells after 96 hrs by MTT assay; type: functional, cell-based; conditions: HL-60, 96 h; outline: as §2
# HL-60 [18] = assay: Effect on total SAPK/JNK protein expression in human HL60 cells at 1 uM incubated for 1 to 24 hrs by Western blot method; type: functional, cell-based; outline: as §1
# HL-60 [19] = assay: Induction of PARP cleavage in human HL60 cells 2 uM incubated for 24 hrs by Western blot method; type: functional, cell-based; outline: as §3
# [20] = target: MAP kinase p38 (Homo sapiens) (UniProt O15264+Q15759+Q16539+P53778); assay: Induction of p38 MAPK phosphorylation in human HL60 cells at 1 uM incubated for 1 to 24 hrs by Western blot method; type: cell-based; conditions: HL-60; outline: as §1
# HL-60 [21] = assay: Induction of apoptosis in human HL60 cells assessed as late apoptotic cells level at 1 uM incubated for 24 hrs by annexinV/7-AAD double staining based flow cytometry (reference value: 0.43%); type: functional
# HL-60 [22] = assay: Down regulation of c-Myc protein expression in human HL60 cells at 1 uM after 2 hrs by Western blot method; type: functional, cell-based; outline: as §1
# HL-60 [23] = assay: Effect on total ERK1/2 protein expression in human HL60 cells at 1 uM incubated for 1 to 24 hrs by Western blot method; type: functional, cell-based; outline: as §1
# [24] = target: c-Jun N-terminal kinase, JNK (Homo sapiens) (UniProt P45983+P53779+P45984); assay: Induction of JNK phosphorylation in human HL60 cells at 1 uM incubated for 1 to 24 hrs by Western blot method; type: cell-based; conditions: HL-60; outline: as §1
# HL-60 [25] = assay: Induction of apoptosis in human HL60 cells assessed as necrotic cells level at 1 uM incubated for 24 hrs by annexinV/7-AAD double staining based flow cytometry (reference value: 3.45%); type: functional
# HL-60 [26] = assay: Induction of apoptosis in human HL60 cells assessed as viable cells level at 2 uM incubated for 24 hrs by annexinV/7-AAD double staining based flow cytometry (reference value: 92.44%); type: functional
# HL-60 [27] = assay: Reduction in mitochondrial transmembrane electric potential in human HL60 cells 1 uM incubated for 96 hrs by DiOC6(3) dye staining based flow cytometry; type: functional, cell-based
# Outline: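 HL-60 cells given DMSO vehicle or 1 µM test agent for 96 h, then loaded with 100 nM DiOC6(3) for 30 min at 37 °C. After washing and resuspension in PBS, the cells were read at once by flow cytometry in FL-1.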
# HL-60 [28] = assay: Cell cycle arrest in human HL60 cells assessed as accumulation at subG0/G1 phase at 1 uM by NIM-DAPI staining based flow cytometry (reference value: 2.8 +/- 0.8%); type: functional
# HL-60 [29] = assay: Induction of PARP cleavage in human HL60 cells 1 uM incubated for 24 hrs by Western blot method; type: functional, cell-based; outline: as §3
# HL-60 [30] = assay: Cell cycle arrest in human HL60 cells assessed as accumulation at subG0/G1 phase at 0.5 uM by NIM-DAPI staining based flow cytometry (reference value: 2.8 +/- 0.8%); type: functional
# HL-60 [31] = assay: Cell cycle arrest in human HL60 cells assessed as accumulation at G2/M phase at 0.0625 uM by NIM-DAPI staining based flow cytometry (reference value: 13.2 +/- 2.8%); type: functional
# HL-60 [32] = assay: Induction of apoptosis assessed as increase in caspase 8 enzyme activity in human HL60 cells at 1 uM incubated for 24 to 72 hrs by luminometry relative to untreated control; type: functional, cell-based; outline: as §4
# HL-60 [33] = assay: Induction of apoptosis in human HL60 cells assessed as early apoptotic cells level at 1 uM incubated for 24 hrs by annexinV/7-AAD double staining based flow cytometry (reference value: 3.68%); type: functional
# HL-60 [34] = assay: Induction of apoptosis in human HL60 cells assessed as early apoptotic cells level at 2 uM incubated for 24 hrs by annexinV/7-AAD double staining based flow cytometry (reference value: 3.68%); type: functional
# HL-60 [35] = assay: Cell cycle arrest in human HL60 cells assessed as accumulation at subG0/G1 phase at 0.0625 uM by NIM-DAPI staining based flow cytometry (reference value: 2.8 +/- 0.8%); type: functional
compound,measurement,setting,value
Cl.Cl.NCCCn1c2c(c3ccc(N)cc3c1=O)C(=O)c1ccccc1-2,Activity,HL-60 [1],inactive
same,Activity,HL-60 [2],6%
same,IC50,HL-60 [3],350 nM
same,Activity,HL-60 [4],Active
same,Activity,HL-60 [5],45%
same,fold change (FC),HL-60 [6],12.6
same,Activity,HL-60 [7],4.57%
same,Activity,HL-60 [8],57.62%
same,IC50,HL-60 [9],150 nM
same,fold change (FC),HL-60 [10],7.8
same,Activity,HL-60 [11],27.6%
same,Activity,HL-60 [12],39.6%
same,Activity,HL-60 [13],6.27%
same,Activity,HL-60 [14],Active
same,Activity,HL-60 [15],6.1%
same,IC50,HL-60 [16],800 nM
same,IC50,HL-60 [17],86 nM
same,Activity,HL-60 [18],inactive
same,Activity,HL-60 [19],Active
same,Activity,[20],Active
same,Activity,HL-60 [21],5.21%
same,Activity,HL-60 [22],Active
same,Activity,HL-60 [23],inactive
same,Activity,[24],Active
same,Activity,HL-60 [25],2.99%
same,Activity,HL-60 [26],37.6%
same,Activity,HL-60 [27],Active
same,Activity,HL-60 [28],26.5%
same,Activity,HL-60 [29],Active
same,Activity,HL-60 [30],11.1%
same,Activity,HL-60 [31],22%
same,Activity,HL-60 [32],inactive
same,Activity,HL-60 [33],34.18%
same,Activity,HL-60 [34],51.56%
same,Activity,HL-60 [35],4.6%
